Measured values gathered from unrelated publications.
Protocols differ between the studies behind these lines.
RPS6KA5: Ribosomal protein S6 kinase alpha-5 (RPS6KA5, Homo sapiens, UniProt O75582)
RPS6KA5 C-terminal kinase domain: Ribosomal protein S6 kinase alpha-5, C-terminal kinase domain (RPS6KA5, Homo sapiens, UniProt O75582)
RPS6KA5 N-terminal kinase domain: Ribosomal protein S6 kinase alpha-5, N-terminal kinase domain (RPS6KA5, Homo sapiens, UniProt O75582)

SMILES	target	assay	conditions	endpoint	value
Cc1cc(NC(=O)c2cccc3cc(-c4cccc5[nH]nc(N)c45)ccc23)ccc1F	RPS6KA5	enzyme activity, inhibitor	0.1 µM	activity vs control	94%
C[C@H]1CCN(c2nccc(-c3cnn4ncccc34)n2)C1	RPS6KA5 C-terminal kinase domain	binding, competition with immobilised ligand	1 µM	remaining binding	100%
CCC(=N\O)/C(C)=C/c1ccc(F)cc1	RPS6KA5 N-terminal kinase domain	cell-free assay, competition with immobilised ligand	1 µM	remaining binding	100%
CN(C)c1ncc(F)c(-c2cnn3ncccc23)n1	RPS6KA5 C-terminal kinase domain	binding, competition with immobilised ligand	1 µM	remaining binding	89%
COc1cc2ncnc(Nc3ccc(Oc4ccccc4)cc3C)c2cc1OC	RPS6KA5	enzyme activity, inhibitor	1 µM	inhibition	2%
Oc1ccc(-c2nc(-c3ccncc3)c(-c3ccc(F)cc3)[nH]2)cc1	RPS6KA5	cell-free assay	0.5 µM	remaining signal	107%
CCN(CC)c1ccc(C2=NNC(=O)CC2C)cc1[N+](=O)[O-] (stereo not drawn)	RPS6KA5	enzyme activity, inhibitor	10 µM	remaining activity	83%
O=c1nc(-c2ccccn2)sc2ccccc12	RPS6KA5 N-terminal kinase domain	binding, competition with immobilised ligand	1 µM	remaining binding	94%
CCCS(=O)(=O)Nc1ccc(F)c(C(=O)c2c[nH]c3ncc(-c4ccc(Cl)cc4)cc23)c1F	RPS6KA5	enzyme activity, inhibitor	1 µM	inhibition	< 10%
Nc1nc(Nc2ccccc2)sc1C(=O)c1c(F)cccc1F	RPS6KA5	enzyme activity, inhibitor	10 µM	remaining activity	87%
NS(=O)(=O)c1cc(NC(=O)Cc2ccccc2)ccc1Oc1cccc(Cl)c1	RPS6KA5 N-terminal kinase domain	cell-free assay, competition with immobilised ligand	1 µM	remaining binding	71%
CNCc1ccc(-c2cc(-c3nc(-c4ccc(S(=O)(=O)C(C)C)cc4)cnc3N)on2)cc1	RPS6KA5	enzyme activity, inhibitor	0.4 µM	inhibition	0%
Oc1cccc(-c2nc(N3CCOCC3)c3oc4ncccc4c3n2)c1	RPS6KA5	enzyme activity, inhibitor	10 µM	remaining activity	105%
COc1ccc2cc(OCC3(C(=O)O)CN(C(=O)c4ccc(F)cc4)C3)ccc2c1	RPS6KA5 N-terminal kinase domain	cell-free assay, competition with immobilised ligand	1 µM	remaining binding	100%
c1cnn2ncc(-c3ccnc(N4CCC45COC5)n3)c2c1	RPS6KA5 C-terminal kinase domain	binding, competition with immobilised ligand	1 µM	remaining binding	100%
Cc1ccc(Nc2nccc(N(C)c3ccc4c(C)n(C)nc4c3)n2)cc1S(N)(=O)=O	RPS6KA5	enzyme activity, inhibitor	0.3 µM	inhibition	6%
CC(C)(O)[C@H]1CC[C@H](Nc2ccc3ncc(-c4cccc(C(F)(F)F)c4)n3n2)CC1	RPS6KA5	enzyme activity, inhibitor	1 µM	remaining activity	98.9%
CC1CCCN1c1nccc(-c2cnn3ncccc23)n1 (stereo not drawn)	RPS6KA5 N-terminal kinase domain	binding, competition with immobilised ligand	1 µM	remaining binding	100%

SMILES	target	assay	conditions	endpoint	value
CN1CC(Oc2cnc(C#N)cc2-c2ccn3nc(NC(=O)C4CC4)cc3c2)C1	RPS6KA5	enzyme activity, inhibitor	1 µM	inhibition	-7%
CCS(=O)(=O)c1cc2cc(C[C@](O)(CC(C)(C)c3ccc(F)cc3C(N)=O)C(F)(F)F)[nH]c2cn1	RPS6KA5 C-terminal kinase domain	cell-free assay, competition with immobilised ligand	1 µM	remaining binding	100%
Nc1ncnc2occ(-c3ccc(NC(=O)Nc4cc(C(F)(F)F)ccc4F)cc3)c12	RPS6KA5 N-terminal kinase domain	cell-free assay, inhibitor	20 µM	remaining signal	2.2%
Cc1nc(C2CCN(C(=O)c3ccc(OC(F)(F)F)cc3N)CC2)c2ncc(N3CCN(C)CC3)cc2n1	RPS6KA5 N-terminal kinase domain	cell-free assay, competition with immobilised ligand	1 µM	remaining binding	100%
COc1cc(/C=C/C(=O)CC(=O)/C=C/c2ccc(O)c(OC)c2)ccc1O	RPS6KA5	enzyme activity, inhibitor	1 µM	activity vs control	92%
COc1cc2c(N3CCN(C(=O)Nc4ccc(OC(C)C)cc4)CC3)ncnc2cc1OCCCN1CCCCC1	RPS6KA5	cell-free assay	0.5 µM	remaining signal	109%
Cc1ccc(C(=O)Nc2ccc(CN3CCN(C)CC3)c(C(F)(F)F)c2)cc1C#Cc1cnc2cccnn12	RPS6KA5	enzyme activity, inhibitor	23.5 nM	activity vs control	96%
N[C@H]1CCN(c2nccc(-c3cnn4ncccc34)n2)C1	RPS6KA5 C-terminal kinase domain	binding, competition with immobilised ligand	1 µM	remaining binding	100%
CNC(=O)c1cc(Oc2ccc(NC(=O)Nc3ccc(Cl)c(C(F)(F)F)c3)cc2)ccn1	RPS6KA5	enzyme activity, inhibitor	0.3 µM	inhibition	-5%
Nc1c(C(=O)NCc2ccc(C(=O)NCCCC3CCCCC3)cc2)cnn1-c1ccccc1	RPS6KA5 N-terminal kinase domain	cell-free assay, competition with immobilised ligand	0.1 µM	remaining binding	94%
Cc1cnc(NC2CCOCC2)nc1-n1cnc(C(=O)NC(CN)c2cc(F)cc(Cl)c2)c1 (stereo not drawn)	RPS6KA5	enzyme activity, inhibitor, radiometric	1 µM	remaining activity	74%
CC1=C(C#N)C(c2ccc3c(c2)c(NC(=O)c2ccccc2C)nn3C)C(C#N)=C(C)N1	RPS6KA5 N-terminal kinase domain	cell-free assay, competition with immobilised ligand	1 µM	remaining binding	91%
Nc1nc(Nc2ccc(S(N)(=O)=O)cc2)nn1C(=O)c1c(F)cccc1F	RPS6KA5	cell-free assay	0.5 µM	remaining signal	97.2%
COc1cc(Nc2cnc(C#N)c(O[C@H](C)CN(C)C)n2)ncc1-c1cnn(C)c1	RPS6KA5	enzyme activity, inhibitor, radiometric	1 µM	remaining activity	86%
CN(c1ncccc1CNc1nc(Nc2ccc3c(c2)CC(=O)N3)ncc1C(F)(F)F)S(C)(=O)=O	RPS6KA5	enzyme activity, inhibitor	1 µM	inhibition	31.9%
CC(C)(C)c1nc(-c2cccc(NS(=O)(=O)c3c(F)cccc3F)c2F)c(-c2ccnc(N)n2)s1	RPS6KA5	enzyme activity, inhibitor, radiometric	1 µM	remaining activity	97%
O=C(Nc1cnn(-c2csc(C(=O)NC3COC3)c2)c1)Nc1c(F)cccc1Cl	RPS6KA5	enzyme activity, inhibitor	5 µM	remaining activity	104%
C[C@@H]1CCN(C(=O)CC#N)C[C@@H]1N(C)c1ncnc2[nH]ccc12	RPS6KA5	cell-free assay, inhibitor	0.5 µM	remaining signal	94.8%
